Assay outcomes from PubChem BioAssay.
PMI activator: increases human mannose-6-phosphate isomerase activity; P34949; purified human PMI, coupled resazurin fluorescence, 20 min; active compounds read high; 1 = vehicle control, 0 substrate-free wells; activation factor at 20 µM; 190,000 compounds, 0.005% hits; AID 1214;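 active means activation factor of 2 or more at 20 µM, relative to plate controls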
Target sequence (P34949 whole entry, looked up): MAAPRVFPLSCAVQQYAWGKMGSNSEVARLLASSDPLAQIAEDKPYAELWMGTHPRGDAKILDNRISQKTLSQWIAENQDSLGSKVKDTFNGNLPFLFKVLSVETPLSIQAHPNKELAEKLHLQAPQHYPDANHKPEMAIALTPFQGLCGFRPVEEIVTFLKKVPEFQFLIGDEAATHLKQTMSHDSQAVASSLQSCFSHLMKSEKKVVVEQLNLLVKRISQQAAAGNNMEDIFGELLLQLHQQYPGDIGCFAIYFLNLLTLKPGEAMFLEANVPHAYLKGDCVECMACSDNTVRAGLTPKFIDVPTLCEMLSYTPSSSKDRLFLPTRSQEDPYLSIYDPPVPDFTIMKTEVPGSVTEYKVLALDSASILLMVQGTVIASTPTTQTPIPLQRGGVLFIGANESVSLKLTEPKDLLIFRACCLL
L major viab: Leishmania major promastigote growth inhibition | Leishmania major promastigotes, resazurin fluorescence viability | inhibition, % at 10 µM | 200,000 compounds, 9% hits | AID 1063; in the data active means inhibition above about 50%;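 further: promastigotes grown with compound for 44 hours at 28 °C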
Diaphorase act: counter-screen for diaphorase-based assays: diaphorase activators and chemical reducers; Diaphorase/resazurin coupled assay, resorufin fluorescence, 16 min; active compounds read high; 1 = vehicle wells, 0 = NADH-free wells; activation factor at 20 µM; 190,000 compounds, 0.005% hits; AID 1229;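 active means diaphorase activity raised at least twofold by the compound at 20 µM; inactive means activation factor below 2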
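System – purified diaphorase enzyme from Clostridium kluyveri · Input – enzyme 0.07 U/mL final · Also added – final NADH 0.114 mM, resazurin 0.1 mM · Measured by – fluorescence of resorufin, 544 nm excitation, 590 nm emission · Timing – 16 min enzyme reaction, ambient temperature · Measure – resorufin increase flagging diaphorase activators or reducers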
PMI act hi M6P: PMI (human) activation, high substrate | coupled PMI enzyme assay, resazurin fluorescence, 20 min; active compounds read high; 1 = untreated enzyme, 0 = substrate-free blank | 190,000 compounds, 0.34% hits | P34949 | AID 1216 | activation factor at 20 µM;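 active means activation factor of 2 or more at 20 µM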
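Test system: Human PMI in coupled enzyme assay | Input: 15 ng/mL PMI | Medium: HEPES-buffered pH 7.4 with magnesium and detergent | Compound: One concentration, 20 µM, in 1% DMSO | Incubation: Enzyme reaction with compound 20 min at room temperature | Detection: Diaphorase-driven resazurin-to-resorufin fluorescence, excitation 544, emission 590 nm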
WT yeast gro inh: growth inhibition of WT yeast, mitochondrial fusion screen; 190,000 compounds, 2.1% hits; mitochondrial fusion phenotypic screen, WT strain; AID 1362; inhibition, % at 10 µM; in the data active means inhibition above about 58%; tested in S. cerevisiae
Hits are given with their value; i = inactive. In the library only some 10% were active in any assay of this set; here they are far more common.

SMILES	PMI activator	L major viab	Diaphorase act	PMI act hi M6P	WT yeast gro inh
O=C1NC(=O)C2(COC(c3ccccc3Cl)OC2)S1 (stereo not drawn)	i	i	i	i	i
O=C(N/N=C/c1cc(Cl)ccc1O)C(=O)Nc1ccccc1OC(F)(F)C(F)F	i	99.2	i	i	i
Cc1ccc(C)c(N2CCN(C(=S)NC3CCCCC3)CC2)c1	i	58	i	i	i
COc1cccc(C(=O)Nc2nc3c(s2)CN(C)CC3)c1	i	i	i	i	i
O=C(COc1ccccc1)NC1CCCCC1	i	i	i	i	i
Cc1[nH]c2ccccc2c1CN1CCC(Cc2ccccc2)CC1	i	100	i	i	i
Cc1cc(C)c2nc(NNC(=O)c3ccc(S(=O)(=O)N4CCc5ccccc5C4)cc3)sc2c1	i	99	i	i	i
CC(=O)c1ccc(OC2OCCOC2Oc2ccc(C(C)=O)cc2)cc1 (stereo not drawn)	i	i	i	i	i
CCn1c(NCc2ccccc2NS(=O)(=O)c2ccc(C)cc2)nc2ccccc21	i	72	i	i	i
C(=N\Nc1ccccn1)/c1ccc(N2CCOCC2)cc1	i	i	i	i	i
Cc1ccccc1C1C(C#N)=C2N=C(N)c3c(sc4c3CCCCC4)N2C2=C1C(=O)CC(C)(C)C2 (stereo not drawn)	i	62	i	i	i
Cc1cc(C)c2c(N)c(C(=O)c3ccc(Cl)c(Cl)c3)sc2n1	i	100	i	i	i
O=C(NC(=S)NCCCN1CCOCC1)c1ccc(Br)cc1	i	86	i	i	i
CCS(=O)(=O)NCc1ccc2[nH]c3c(c2c1)CCCC3	i	i	i	i	i
O=c1cc(N2CCCCC2)c(-c2ccccc2)n[nH]1	i	i	i	i	i
CCOC(=S)SCC(=O)Nc1nc(-c2ccccc2)cs1	i	i	i	i	80
O=C(Oc1c(CN2CCOCC2)cc(Cl)c2cccnc12)c1ccc(F)cc1	i	100	i	i	i
O=C(c1ccco1)N1CCN(C(c2cccs2)c2nnnn2C2CCCC2)CC1 (stereo not drawn)	i	i	i	i	i
COc1ccc(CCNC(=O)c2c(C)nc3ccccn23)cc1OC	i	i	i	i	i
O=C1CSC(=S)N1CC1CCCO1 (stereo not drawn)	i	81	i	i	i
O=C(Oc1c(Br)cc(C(=S)N2CCOCC2)cc1Br)c1ccc(Cl)cc1	i	i	i	i	i
COc1ccc(C(=O)CC(c2ccccc2)S(=O)(=O)c2ccc(C)cc2)cc1 (stereo not drawn)	i	i	i	i	i
COc1ccc(NC(=O)CSc2nnc(Cc3cccs3)n2-c2ccc(C)cc2)cc1	i	97.6	i	i	i
CCOC(=O)c1nc(S(C)(=O)=O)ncc1Cl	i	i	i	i	i
CSc1nc(NCc2ccco2)c2ccccc2n1	i	70	i	i	i
SMILES	PMI activator	L major viab	Diaphorase act	PMI act hi M6P	WT yeast gro inh
COCCNC(=O)CC(=O)N/N=C/c1ccc(C(=O)OC)cc1	i	i	i	i	i
COCCCNC(=S)NNC(=O)c1csc2ccccc12	i	i	i	i	i
CC(=O)c1ccc(OCCCC(=O)Nc2ccc(C)c(S(=O)(=O)N(C)C)c2)cc1	i	60.7	i	i	i
Cc1cccc(C)c1N1CCN(S(=O)(=O)c2ccc(F)cc2)CC1	i	i	i	i	i
O=C(C1=C[C@H](c2csc3ccccc23)C[C@H](OCc2ccc(CO)cc2)O1)N1CCN(Cc2ccccc2)CC1	i	i	i	i	97
COc1ccc(CCNC(=O)COC(=O)c2cc(OC)c(OC)cc2OC)cc1OC	i	i	i	i	i
Cc1nn(-c2ccccc2)c(Oc2ccccc2)c1C=O	i	i	i	i	i
O=C(CCN1CCOCC1)NNC(=S)NC(=O)c1ccc(Br)cc1	i	i	i	i	i
O=C1C=C(Nc2ccccc2O)c2ccccc2C1=O	i	100	i	i	i
C/C(=N\Nc1nc2ccccc2[nH]1)c1ccc2c(c1)OCCO2	i	99.9	i	i	i
O=C(NNC(=O)c1cc(-c2ccccc2)nc2ccccc12)Nc1cccc(Cl)c1	i	99.2	i	i	i
CCN(c1ccccc1)S(=O)(=O)c1ccc(OC)c(NC(=O)c2cccs2)c1	i	96.4	i	i	i
